Test results as given in ChEMBL document CHEMBL4184341, “Structure-Based Design of Inhibitors with Improved Selectivity for Steroidogenic Cytochrome P450 17A1 over Cytochrome P450 21A2” (J Med Chem, 2018).

Experiments:
[1] = molecular target: T1, Steroid 17-alpha-hydroxylase/17,20 lyase (Homo sapiens, UniProt P05093); experiment: Inhibition of C-terminal His-tagged recombinant human CYP17A1delta19H mutant expressed in Escherichia coli DH5alpha assessed as decrease in progesterone hydroxylation preincubated for 3 mins followed by NADPH addition measured after 10 mins in presence of cytochrome p450 reductase by LC-MS/MS method
Outline: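 Purified human CYP17A1 (20 pmol) was preincubated with full-length human CPR (80 pmol) for 20 min at rt. […] After 3 min at 37 °C, 1 mM NADPH was added and the reaction ran 10 min before a TCA stop. The 17α-hydroxy product was read by LC-MS/MS.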

[2] = molecular target: Steroid 21-hydroxylase (Homo sapiens, UniProt P08686); experiment: Inhibition of C-terminal His-tagged recombinant human CYP21A2deltaH mutant expressed in Escherichia coli DH5alpha assessed as decrease in progesterone hydroxylation preincubated for 3 mins followed by NADPH addition measured after 8 mins in presence of cytochrome p450 reductase by LC-MS/MS method
[3] = species: Homo sapiens; experiment: Selectivity ratio of IC50 for C-terminal His-tagged recombinant human CYP21A2deltaH mutant to IC50 for C-terminal His-tagged recombinant human CYP17A1delta19H mutant
[4] = molecular target: T1, Steroid 17-alpha-hydroxylase/17,20 lyase; experiment: Inhibition of C-terminal His-tagged recombinant human CYP17A1delta19H mutant expressed in Escherichia coli JM109 cells assessed as decrease in progesterone hydroxylation in presence of cytochrome P450 reductase […]

T1 sequence (P05093 whole entry, looked up): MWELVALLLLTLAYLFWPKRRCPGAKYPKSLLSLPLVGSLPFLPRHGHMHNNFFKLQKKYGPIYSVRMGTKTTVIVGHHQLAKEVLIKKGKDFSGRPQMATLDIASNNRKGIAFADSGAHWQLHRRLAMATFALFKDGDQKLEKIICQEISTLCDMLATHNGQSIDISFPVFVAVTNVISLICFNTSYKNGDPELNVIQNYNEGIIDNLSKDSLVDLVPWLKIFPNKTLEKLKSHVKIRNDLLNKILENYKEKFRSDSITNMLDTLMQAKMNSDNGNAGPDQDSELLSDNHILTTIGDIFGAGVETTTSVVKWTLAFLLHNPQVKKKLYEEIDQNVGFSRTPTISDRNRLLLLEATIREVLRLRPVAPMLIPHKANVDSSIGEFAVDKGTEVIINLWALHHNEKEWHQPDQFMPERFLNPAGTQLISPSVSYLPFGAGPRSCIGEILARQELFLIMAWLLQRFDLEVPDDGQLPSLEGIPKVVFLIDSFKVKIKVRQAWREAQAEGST
Sequence of Steroid 21-hydroxylase (P08686 whole entry, looked up, stated change not applied): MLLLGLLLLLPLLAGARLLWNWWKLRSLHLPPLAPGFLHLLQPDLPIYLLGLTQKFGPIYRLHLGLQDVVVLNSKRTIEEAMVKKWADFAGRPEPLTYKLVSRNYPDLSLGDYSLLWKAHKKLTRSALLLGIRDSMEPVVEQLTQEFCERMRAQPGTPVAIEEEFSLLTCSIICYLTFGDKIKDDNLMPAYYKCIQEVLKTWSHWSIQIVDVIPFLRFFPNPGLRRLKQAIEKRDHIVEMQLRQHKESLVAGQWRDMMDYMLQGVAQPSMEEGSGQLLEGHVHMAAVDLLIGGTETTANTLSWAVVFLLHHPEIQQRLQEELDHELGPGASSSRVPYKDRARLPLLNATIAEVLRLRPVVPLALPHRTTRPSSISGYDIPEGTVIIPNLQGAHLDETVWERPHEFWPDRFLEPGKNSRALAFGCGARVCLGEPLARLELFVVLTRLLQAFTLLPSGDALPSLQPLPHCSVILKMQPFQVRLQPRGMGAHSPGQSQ

| SMILES | IC50 [1] [nM] | IC50 [2] [nM] | Ratio IC50 [3] | IC50 [4] [nM] |
| --- | --- | --- | --- | --- |
| C[C@]12CC[C@H](O)CC1=C(C#N)C[C@@H]1[C@@H]2CC[C@]2(C)C(c3cccnc3)=CC[C@@H]12 | 15.5 | – | – | – |
| C[C@]12CC[C@H](O)C[C@@H]1C(=O)C[C@@H]1[C@@H]2CC[C@]2(C)C(c3cccnc3)=CC[C@@H]12 | 12.4 | 440 | 35 | – |
| C[C@]12CC[C@H](O)CC1=CC[C@@H]1[C@@H]2CC[C@]2(C)C(n3cnc4ccccc43)=CC[C@@H]12 [GALETERONE] | 28.1 | – | – | – |
| C[C@]12CC[C@H](O)CC1=CC[C@@H]1[C@@H]2CC[C@]2(C)C(c3ccccc3)=CC[C@@H]12 | > 20000 | ≥ 700 | – | – |
| C[C@]12CC[C@H](O)CC1=CC[C@@H]1[C@@H]2CC[C@]2(C)C(c3cccnc3)=CC[C@@H]12 [ABIRATERONE] | 4.94 | – | – | 9.4 to 92 |
| C[C@]12CCC(=O)C=C1CC[C@@H]1[C@@H]2CC[C@]2(C)C(c3cccnc3)=CC[C@@H]12 | 6.13 | 0.7 | – | – |
| C[C@]12CC[C@H](O)CC1=C(C(N)=O)C[C@@H]1[C@@H]2CC[C@]2(C)C(c3cccnc3)=CC[C@@H]12 | 22.8 | 673 | 29 | – |
| C[C@]12CC[C@H](O)C[C@@H]1[C@@H](O)C[C@@H]1[C@@H]2CC[C@]2(C)C(c3cccnc3)=CC[C@@H]12 | 7.2 | 234 | 33 | – |
| C[C@]12CC[C@H](O)C[C@@H]1NC(=O)C[C@@H]1[C@@H]2CC[C@]2(C)C(c3cccnc3)=CC[C@@H]12 | 230 | 3600 | 16 | – |
